Laboratory results taken from ChEMBL document CHEMBL2177013, “Synthesis and biological evaluation of tylophorine-derived dibenzoquinolines as orally active agents: exploration of the role of tylophorine e ring on biological activity” (J Med Chem, 2012).

Assays:
Format in all cases: ADME, organism-based
[1] = AUC (0 to infinity) in Sprague-Dawley rat at 1.5 mg/kg, po by HPLC-MS method; set-up: time infinity, dose 1.5 mg/kg, route oral; settings: plasma
Summary of the method: (§1)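 Male rats (330−380 g, 9−10 weeks old) fitted with a jugular vein cannula 1 day before dosing and fasted; 1.5 mg/kg given iv or orally in DMA/PEG400 (50/50, v/v), n = 3. Blood (150 μL) drawn at 0, 2, 5 (iv only), 15, 30 min and 1, 2, 4, 6, 8, 12, 24 h. Plasma analysed by HPLC-MS; parameters by noncompartmental analysis.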

[2] = Tmax in Sprague-Dawley rat at 1.5 mg/kg, po by HPLC-MS method; set-up: dose 1.5 mg/kg, route oral; settings: in vivo; summary of the method: as §1
[3] = Cmax in Sprague-Dawley rat at 1.5 mg/kg, po by HPLC-MS method; set-up: dose 1.5 mg/kg, route oral; settings: in vivo; summary of the method: as §1
[4] = Apparent elimination half life in Sprague-Dawley rat at 1.5 mg/kg, po by HPLC-MS method; set-up: dose 1.5 mg/kg, route oral; settings: in vivo, read-out: betat1/2(app) (converted); summary of the method: as §1
[5] = AUC (0 to infinity) in Sprague-Dawley rat at 1.5 mg/kg, iv by HPLC-MS method; set-up: time infinity, dose 1.5 mg/kg, route intravenous; settings: plasma; summary of the method: as §1
[6] = Volume of distribution at steady state in Sprague-Dawley rat at 1.5 mg/kg, iv by HPLC-MS method; set-up: dose 1.5 mg/kg, route intravenous; settings: in vivo, read-out: Vdss; summary of the method: as §1
[7] = Clearance in Sprague-Dawley rat at 1.5 mg/kg, iv by HPLC-MS method; set-up: dose 1.5 mg/kg, route intravenous; settings: in vivo; summary of the method: as §1
[8] = Apparent elimination half life in Sprague-Dawley rat at 1.5 mg/kg, iv by HPLC-MS method; set-up: dose 1.5 mg/kg, route intravenous; settings: in vivo, read-out: betat1/2(app) (converted); summary of the method: as §1
[9] = Oral bioavailability in Sprague-Dawley rat at 1.5 mg/kg by HPLC-MS method; settings: in vivo; summary of the method: as §1

COc1cc2c(cc1OC)[C@@H]1[C@@H](O)[C@@H]3CCC(=O)N3C[C@@H]1c1cc(OC)c(OC)cc1-2 [TYLOPHOVATINE C]
AUC(0-inf) [1]: 453 ng·h/mL | Tmax [2]: 4.3 h | Cmax [3]: 39 ng/mL | half-life [4]: 7.6 h | AUC(0-inf) [5]: 448 ng·h/mL | Vd [6]: 12.4 L/kg | clearance [7]: 37.6 mL/min/kg | half-life [8]: 4.6 h | bioavailability [9]: 54.3%
